The target in one assay is α-glucosidase. The conditions noted are these: read-out: IC50 against α-glucosidase; ref Hakamata et al., 2006; cited from earlier work.
In the next assay the target is HCV NS3/4A protease (Hepatitis C virus genotype 1a, UniProt P27958). The assay can be described thus: HCV NS3/4A protease inhibition. Type of assay: biochemical. In outline: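 Test compound in DMSO was mixed with HCV NS3/4A protease solution (0.5 μg/ml; SensoLyte 520 kit). The reaction was started with substrate diluted 100× from a DMSO stock. After 30 min at room temperature, fluorescence was read (ex 485/em 535 nm) and corrected with a substrate blank. % inhibition was taken against a compound-free control. IC50 came from concentration–inhibition curves, with embelin as reference inhibitor.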

The values that follow come from paper PMC7105014 (Journal of Functional Foods, 2011).

Sequence of HCV NS3/4A protease (P27958 1027-1657 limits assumed): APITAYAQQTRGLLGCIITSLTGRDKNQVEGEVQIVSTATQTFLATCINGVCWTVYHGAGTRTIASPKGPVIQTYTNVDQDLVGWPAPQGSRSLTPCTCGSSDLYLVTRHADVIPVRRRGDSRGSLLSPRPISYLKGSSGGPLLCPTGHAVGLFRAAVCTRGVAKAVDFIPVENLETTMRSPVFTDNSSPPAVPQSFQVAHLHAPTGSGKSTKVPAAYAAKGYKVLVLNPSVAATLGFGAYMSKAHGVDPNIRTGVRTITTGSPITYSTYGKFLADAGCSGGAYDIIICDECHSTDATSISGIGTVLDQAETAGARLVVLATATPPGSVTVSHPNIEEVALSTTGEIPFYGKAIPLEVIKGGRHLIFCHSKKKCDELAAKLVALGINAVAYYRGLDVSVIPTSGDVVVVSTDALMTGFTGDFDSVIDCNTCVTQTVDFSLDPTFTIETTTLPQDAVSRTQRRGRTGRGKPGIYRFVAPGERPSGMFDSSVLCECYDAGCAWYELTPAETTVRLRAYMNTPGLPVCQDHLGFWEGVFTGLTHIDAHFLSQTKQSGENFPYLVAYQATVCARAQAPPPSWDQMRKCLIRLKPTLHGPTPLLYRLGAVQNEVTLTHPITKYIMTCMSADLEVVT
Sequence of HCV NS3/4A protease (P27958 1658-1711 partner limits assumed): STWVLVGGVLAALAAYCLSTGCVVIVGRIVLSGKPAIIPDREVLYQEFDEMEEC

For the compound `Oc1cc(O)c2c(c1)O[C@H](c1ccc(O)c(O)c1)[C@@H](O)C2` [(+)-catechin], on α-glucosidase, the 50% inhibitory concentration (IC50) was > 500 µM. As for `CCCCCCCCCCCC1=C(O)C(=O)C=C(O)C1=O` [Embelin, embelin], the midpoint of inhibition at HCV NS3/4A protease, the IC50, lay at 10.2 µM.

Usually IC50 stands for the concentration needed to halve the response being measured.
